In ChEMBL document CHEMBL5357066, “Development of Novel Membrane Disrupting Lipoguanidine Compounds Sensitizing Gram-Negative Bacteria to Antibiotics” (ACS Med Chem Lett, 2024):
Converted amounts (≈) assume the structure as drawn.

Tests used:
Enterococcus faecium = assay: Antibacterial activity against vancomycin resistant Enterococcus faecium NCTC 12204 assessed as bacterial growth inhibition incubated for overnight by microbroth dilution method; type: functional
In short: (§1)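 Microbroth dilution in Tryptic Soy Broth. DMSO stocks were diluted in TSB as 2-fold series. Overnight TSB cultures were back-diluted to OD 0.01 and mixed 1:1 with compound. Incubation was overnight at 37 °C. MIC is the lowest concentration with no visible growth (<0.1 OD600). DMSO at equivalent concentrations was checked.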

Klebsiella pneumoniae [1] = assay: Antibacterial activity against Klebsiella pneumoniae M6 assessed as bacterial growth inhibition incubated for overnight by microbroth dilution method
Staphylococcus aureus [2] = assay: Antibacterial activity against methicillin sensitive Staphylococcus aureus 1199B assessed as bacterial growth inhibition incubated for overnight by microbroth dilution method; type: functional; in short: as §1
Enterococcus faecalis [3] = assay: Antibacterial activity against vancomycin sensitive Enterococcus faecalis NCTC 775 assessed as bacterial growth inhibition incubated for overnight by microbroth dilution method
Enterococcus faecalis [4] = assay: Antibacterial activity against vancomycin resistant Enterococcus faecalis NCTC 12201 assessed as bacterial growth inhibition incubated for overnight by microbroth dilution method; type: functional; in short: as §1
Escherichia coli [5] = assay: Antibacterial activity against Escherichia coli NCTC 12923 assessed as bacterial growth inhibition incubated for overnight by microbroth dilution method; type: functional
In short: (§2)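 Broth microdilution in Tryptic Soy Broth. DMSO stocks were diluted in TSB as 2-fold series. Overnight TSB cultures were back-diluted to OD 0.01 and mixed 1:1 with compound. Incubation was overnight at 37 °C. MIC was the lowest concentration without visible growth (<0.1 OD600). DMSO vehicle was checked at equivalent concentrations.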

Staphylococcus aureus [6] = assay: Antibacterial activity against methicillin resistant Staphylococcus aureus NCTC 13616 assessed as bacterial growth inhibition incubated for overnight by microbroth dilution method; type: functional; in short: as §1
Staphylococcus aureus [7] = assay: Antibacterial activity against methicillin resistant Staphylococcus aureus USA 300 assessed as bacterial growth inhibition incubated for overnight by microbroth dilution method; type: functional; in short: as §1
Acinetobacter baumannii [8] = assay: Antibacterial activity against Acinetobacter baumannii AYE assessed as bacterial growth inhibition incubated for overnight by microbroth dilution method; type: functional; in short: as §2
Pseudomonas aeruginosa [9] = assay: Antibacterial activity against Pseudomonas aeruginosa PAO1 assessed as bacterial growth inhibition incubated for overnight by microbroth dilution method; type: functional; in short: as §2
Acinetobacter baumannii [10] = assay: Antibacterial activity against Acinetobacter baumannii ATCC 17978 assessed as bacterial growth inhibition incubated for overnight by microbroth dilution method; type: functional; in short: as §2
Staphylococcus aureus [11] = assay: Antibacterial activity against methicillin sensitive Staphylococcus aureus ATCC 9144 assessed as bacterial growth inhibition incubated for overnight by microbroth dilution method; type: functional; in short: as §1
Pseudomonas aeruginosa [12] = assay: Antibacterial activity against Pseudomonas aeruginosa NCTC 13437 assessed as bacterial growth inhibition incubated for overnight by microbroth dilution method; type: functional; in short: as §2
Klebsiella pneumoniae [13] = assay: Antibacterial activity against ESBL Klebsiella pneumoniae NCTC 13368 assessed as bacterial growth inhibition incubated for overnight by microbroth dilution method
Acinetobacter baumannii [14] = assay: Synergistic antibacterial activity against Acinetobacter baumannii ATCC 17978 assessed as rifampicin MIC at <=0.25 times MIC incubated for overnight by microbroth dilution checkerboard assay; type: functional
In short: (§3)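 Checkerboard microdilution under MIC conditions (TSB, overnight, 37 °C). Two-fold series of each agent were combined on one plate before bacteria were added, and single-agent MICs were measured on the same plate. FIC = sum of combination MIC/alone MIC for each agent, taken from the most synergistic well. Three independent repeats, mean ± SD. ≤0.5 was taken as strong synergy and 0.5–<1 as weak.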

Escherichia coli [15] = assay: Synergistic antibacterial activity against Escherichia coli NCTC 12923 assessed as fold change in rifampicin MIC at <=0.25 times MIC incubated for overnight by microbroth dilution checkerboard assay relative to rifampicin alone; type: functional; in short: as §3
Acinetobacter baumannii [16] = assay: Synergistic antibacterial activity against Acinetobacter baumannii AYE assessed as fold change in rifampicin MIC at <=0.25 times MIC incubated for overnight by microbroth dilution checkerboard assay relative to rifampicin alone; type: functional; in short: as §3
Klebsiella pneumoniae [17] = assay: Synergistic antibacterial activity against Klebsiella pneumoniae NCTC 13368 assessed as rifampicin MIC at <=0.25 times MIC incubated for overnight by microbroth dilution checkerboard assay; type: functional; in short: as §3
Escherichia coli [18] = assay: Synergistic antibacterial activity against Escherichia coli NCTC 12923 assessed as rifampicin MIC at <=0.25 times MIC incubated for overnight by microbroth dilution checkerboard assay; type: functional; in short: as §3
Klebsiella pneumoniae [19] = assay: Synergistic antibacterial activity against […] Klebsiella pneumoniae M6 assessed as rifampicin MIC at <=0.25 times MIC incubated for overnight by microbroth dilution checkerboard assay; type: functional
In short: (§4)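 Checkerboard run under the MIC conditions (TSB, overnight, 37 °C). Antibiotic and lipoguanidine 2-fold series were combined on one plate before bacteria were added. Growth/no-growth was scored as for the MIC (<0.1 OD600). Single-agent MICs were measured on the same plates. Three independent repeats were done.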

Pseudomonas aeruginosa [20] = assay: Synergistic antibacterial activity against Pseudomonas aeruginosa PAO1 assessed as fold change in rifampicin MIC at <=0.25 times MIC incubated for overnight by microbroth dilution checkerboard assay relative to rifampicin alone; type: functional
In short: (§5)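 Checkerboard microdilution in Tryptic Soy Broth, run like the MIC assay. Overnight TSB cultures were back-diluted to OD 0.01 and added 1:1 to the combined two-fold series of both agents, then incubated overnight at 37 °C. Growth/no-growth was called at <0.1 OD600. MICs alone were read on the same plates. FIC index came from the most synergistic well; three independent repeats, mean ± SD.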

Pseudomonas aeruginosa [21] = assay: Synergistic antibacterial activity against Pseudomonas aeruginosa NCTC 13437 assessed as fold change in rifampicin MIC at <=0.25 times MIC incubated for overnight by microbroth dilution checkerboard assay relative to rifampicin alone; type: functional; in short: as §5
Acinetobacter baumannii [22] = assay: Synergistic antibacterial activity against Acinetobacter baumannii ATCC 17978 assessed as fold change in rifampicin MIC at <=0.25 times MIC incubated for overnight by microbroth dilution checkerboard assay relative to rifampicin alone; type: functional; in short: as §3
Acinetobacter baumannii [23] = assay: Synergistic antibacterial activity against Acinetobacter baumannii AYE assessed as rifampicin MIC at <=0.25 times MIC incubated for overnight by microbroth dilution checkerboard assay; type: functional; in short: as §3
Klebsiella pneumoniae [24] = assay: Synergistic antibacterial activity against Klebsiella pneumoniae NCTC 13368 assessed as fold change in rifampicin MIC at <=0.25 times MIC incubated for overnight by microbroth dilution checkerboard assay relative to rifampicin alone; type: functional; in short: as §4
Pseudomonas aeruginosa [25] = assay: Synergistic antibacterial activity against Pseudomonas aeruginosa PAO1 assessed as rifampicin MIC at <=0.25 times MIC incubated for overnight by microbroth dilution checkerboard assay; type: functional; in short: as §5
Pseudomonas aeruginosa [26] = assay: Synergistic antibacterial activity against Pseudomonas aeruginosa NCTC 13437 assessed as rifampicin MIC at <=0.25 times MIC incubated for overnight by microbroth dilution checkerboard assay; type: functional; in short: as §5

SMILES | MIC (Enterococcus faecium) [µg/mL] | MIC (Klebsiella pneumoniae [1]) [µg/mL] | MIC (Staphylococcus aureus [2]) [µg/mL] | MIC (Enterococcus faecalis [3]) [µg/mL] | MIC (Enterococcus faecalis [4]) [µg/mL] | MIC (Escherichia coli [5]) [µg/mL] | MIC (Staphylococcus aureus [6]) [µg/mL] | MIC (Staphylococcus aureus [7]) [µg/mL] | MIC (Acinetobacter baumannii [8]) [µg/mL] | MIC (Pseudomonas aeruginosa [9]) [µg/mL] | MIC (Acinetobacter baumannii [10]) [µg/mL] | MIC (Staphylococcus aureus [11]) [µg/mL] | MIC (Pseudomonas aeruginosa [12]) [µg/mL] | MIC (Klebsiella pneumoniae [13]) [µg/mL] | MIC (Acinetobacter baumannii [14]) [µg/mL] | fold change (FC) (Escherichia coli [15]) | fold change (FC) (Acinetobacter baumannii [16]) | MIC (Klebsiella pneumoniae [17]) [µg/mL] | MIC (Escherichia coli [18]) [µg/mL] | MIC (Klebsiella pneumoniae [19]) [µg/mL] | other results
CCCCCCCC/C=C\CCCCCCCCNC(=N)NCCN(CCN)CCN | 4 (≈ 9.12 µM) | > 128 | 4 (≈ 9.12 µM) | 4 (≈ 9.12 µM) | 4 (≈ 9.12 µM) | 8 (≈ 18.2 µM) | 4 (≈ 9.12 µM) | 4 (≈ 9.12 µM) | 128 (≈ 292 µM) | 64 (≈ 146 µM) | 64 (≈ 146 µM) | 8 (≈ 18.2 µM) | 32 (≈ 72.9 µM) | > 128 |  |  |  |  |  |  | 
CCCCCCCC/C=C\CCCCCCCCNC(=N)NCCCCCCCCNC(=N)NCCCCCCCC/C=C\CCCCCCCC | 32 (≈ 43.9 µM) | > 128 | 32 (≈ 43.9 µM) | 64 (≈ 87.8 µM) | > 64 | 128 (≈ 176 µM) | > 64 | 64 (≈ 87.8 µM) | > 128 | > 128 | 128 (≈ 176 µM) | 64 (≈ 87.8 µM) | > 128 | > 128 |  |  |  |  |  |  | 
N=C(N)NCCCCCCCCNC(=N)N | > 128 | > 128 | > 128 | > 128 | > 128 | > 128 | > 128 | 128 (≈ 561 µM) | > 128 | > 128 | > 128 | 128 (≈ 561 µM) | > 128 | > 128 | 1 | 0 | 0 | 32 | 8 | 16 | fold change (FC) (Pseudomonas aeruginosa [20]): 0; fold change (FC) (Pseudomonas aeruginosa [21]): 0; fold change (FC) (Acinetobacter baumannii [22]): >=4; MIC (Acinetobacter baumannii [23]): 8 µg/mL; fold change (FC) (Klebsiella pneumoniae [24]): 0; MIC (Pseudomonas aeruginosa [25]): 32 µg/mL; MIC (Pseudomonas aeruginosa [26]): 32 µg/mL
CCCCCCCC/C=C\CCCCCCCCNC(=N)NCCCCCCCCN | 4 (≈ 9.16 µM) | > 128 | 4 (≈ 9.16 µM) | 4 (≈ 9.16 µM) | 2 (≈ 4.58 µM) | 16 (≈ 36.6 µM) | 4 (≈ 9.16 µM) | 2 (≈ 4.58 µM) | 32 (≈ 73.3 µM) | > 128 | 8 (≈ 18.3 µM) | 4 (≈ 9.16 µM) | > 128 | 32 (≈ 73.3 µM) |  |  |  |  |  |  | 
CCCCCCCC/C=C\CCCCCCCCNC(=N)NCCCCCCCCNC(=N)N | 4 (≈ 8.35 µM) | 64 (≈ 134 µM) | 4 (≈ 8.35 µM) | 4 (≈ 8.35 µM) | 4 (≈ 8.35 µM) | 32 (≈ 66.8 µM) | 4 (≈ 8.35 µM) | 2 (≈ 4.18 µM) | 16 (≈ 33.4 µM) | > 128 | 16 (≈ 33.4 µM) | 4 (≈ 8.35 µM) | > 128 | 128 (≈ 267 µM) |  |  |  |  |  |  | 
CCCCC/C=C\C/C=C\CCCCCCCCNC(=N)NCCCCNC(=N)N | 8 (≈ 19 µM) | 32 (≈ 76.1 µM) | 4 (≈ 9.51 µM) | 8 (≈ 19 µM) | 8 (≈ 19 µM) | 8 (≈ 19 µM) | 4 (≈ 9.51 µM) | 4 (≈ 9.51 µM) | > 64 | 64 (≈ 152 µM) | 32 (≈ 76.1 µM) | 4 (≈ 9.51 µM) | 64 (≈ 152 µM) | > 64 | ≤ 0.125 | >=4 | >=4 | ≤ 0.125 | 4 | ≤ 0.125 | fold change (FC) (Pseudomonas aeruginosa [20]): >=4; fold change (FC) (Pseudomonas aeruginosa [21]): >=4; fold change (FC) (Acinetobacter baumannii [22]): >=4; MIC (Acinetobacter baumannii [23]): ≤ 0.125 µg/mL; fold change (FC) (Klebsiella pneumoniae [24]): >=4; MIC (Pseudomonas aeruginosa [25]): 2 µg/mL; MIC (Pseudomonas aeruginosa [26]): 4 µg/mL
NCCCCCCCCN=C(N)N | > 128 | > 128 | > 128 | > 128 | > 128 | 128 (≈ 687 µM) | > 128 | 128 (≈ 687 µM) | > 128 | > 128 | > 128 | 128 (≈ 687 µM) | > 128 | > 128 | 1 | 0 | >=4 | 32 | 16 | 16 | fold change (FC) (Pseudomonas aeruginosa [20]): 0; fold change (FC) (Pseudomonas aeruginosa [21]): 0; fold change (FC) (Acinetobacter baumannii [22]): >=4; MIC (Acinetobacter baumannii [23]): 4 µg/mL; fold change (FC) (Klebsiella pneumoniae [24]): 0; MIC (Pseudomonas aeruginosa [25]): 32 µg/mL; MIC (Pseudomonas aeruginosa [26]): 32 µg/mL
